Assay outcomes deposited in PubChem by Broad Institute.
GSIS activator – GLuc luminescence reporter in INS-1E cells, primary screen for activators of glucose-dependent secretion of insulin. INS-1E GLuc reporter insulin secretion, 2-3 h. activation, % at 16.6 µM. 0.61% of 370,000 active. AID 743287, 2014;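 active = lowest replicate activation of at least 40%, so every replicate reaches that level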;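 also: 0% = median of neutral control wells and 100% = median of IBMX positive control wells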
AF4-AF9 inh – inhibitors of AF4 peptide binding to AF9, primary screen, biochemical, AlphaScreen, biotin-AF4 peptide, FLAG-AF9, single point. 0.47% of 350,000 active. Protein AF-9 (Homo sapiens), P42568. AID 651704, 2012. inhibition, % at 10 µM;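 active = every replicate reaching a set inhibition limit, whatever the replicate mean, cut at about 25% in these data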;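 also: 0% = plate neutral control median and 100% = total signal loss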
S100A4 MyoIIA – inhibitors of S100A4-myosin IIA peptide binding, primary screen, biochemical, fluorescence polarization, TAMRA-MyoIIA peptide; Protein S100-A4 (Homo sapiens), P26447; inhibition, % at 10.7 µM; 0.14% of 360,000 active;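 active = mean inhibition of at least 70% across replicates, with every replicate also reaching that level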
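Test system: S100A4 monomer protein; Medium: HEPES pH 7.2 with CaCl2, KCl, NaCl, DTT, Triton; Probe or stimulus: TAMRA-labelled myosin IIA heavy-chain peptide probe, 5 nM; Doses: one dose per compound; Times: polarization read 5 min after assay mix addition, stable 5–60 min; Benchmarks: neutral control DMSO, positive control TFP.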
RAD54 branch – inhibitors of human RAD54 branch migration, primary screen, biochemical, fluorescence, single point; DNA repair and recombination protein RAD54-like (Homo sapiens), Q92698; RAD54 Holliday junction branch migration, FAM/BHQ fluorescence; inhibition, % at 10.4 µM; 0.14% of 360,000 active; AID 602329, 2012;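 active = mean normalized replicate activity at least 40 and at least half of replicates scoring 40 or more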;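 also: 0% = median of neutral control wells and 100% = median of positive control wells; inhibitors cause a drop in the FAM fluorescence signal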
Target sequence (Q92698 whole entry, looked up): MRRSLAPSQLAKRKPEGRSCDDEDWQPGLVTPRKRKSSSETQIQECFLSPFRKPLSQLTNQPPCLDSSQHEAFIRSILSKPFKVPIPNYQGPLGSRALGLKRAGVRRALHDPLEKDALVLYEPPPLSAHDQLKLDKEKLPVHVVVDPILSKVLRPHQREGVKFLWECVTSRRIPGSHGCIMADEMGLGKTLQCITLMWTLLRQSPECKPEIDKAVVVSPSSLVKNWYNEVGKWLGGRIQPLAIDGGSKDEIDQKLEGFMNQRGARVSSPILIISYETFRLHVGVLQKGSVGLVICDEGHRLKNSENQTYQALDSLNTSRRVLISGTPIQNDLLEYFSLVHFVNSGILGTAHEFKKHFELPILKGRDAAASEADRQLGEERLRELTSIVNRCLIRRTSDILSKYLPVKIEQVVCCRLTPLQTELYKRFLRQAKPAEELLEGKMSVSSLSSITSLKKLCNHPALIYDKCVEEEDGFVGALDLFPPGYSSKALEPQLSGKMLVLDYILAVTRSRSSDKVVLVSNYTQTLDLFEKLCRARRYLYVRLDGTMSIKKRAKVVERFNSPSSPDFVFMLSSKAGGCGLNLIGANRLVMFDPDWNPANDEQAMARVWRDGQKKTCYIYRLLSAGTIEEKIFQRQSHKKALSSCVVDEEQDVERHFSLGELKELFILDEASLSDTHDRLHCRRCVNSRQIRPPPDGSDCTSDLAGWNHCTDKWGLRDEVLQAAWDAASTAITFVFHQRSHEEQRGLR
RAD52 inh – RAD52 DNA annealing inhibitors, primary screen, biochemical, FRET, single point, set 2; inhibition, % at 18.7 µM; 0.46% of 360,000 active; DNA repair protein RAD52 homolog (Homo sapiens), P43351; AID 651710, 2012; recombinant RAD52 DNA annealing, FRET fluorescence;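 active = every replicate showing at least 50% inhibition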
Active calls of the source: *; i = inactive; ? = inconclusive; . = no result shown. Rows were chosen to be rich in hits. Some 1.3% of all compounds tested hit in one or more screens of this group.

SMILES	GSIS activator	AF4-AF9 inh	S100A4 MyoIIA	RAD54 branch	RAD52 inh
CCOC(=O)C1=C(COC(=O)c2ccc(C)s2)NC(=O)NC1C (centres undefined)	0	-2	-3	-1	-7
CC(=O)N1CCCCN2[C@H](C1)[C@@H](c1ccc(-c3cccc(C(=O)N(C)C)c3)cc1)[C@@H]2CO	7	-7	-10	7	-1
O=C(Nc1ccn(CCCN2CCN(c3ccccc3)CC2)c(=O)n1)OCc1ccccc1	-1	7	2	4	3
C[C@H](CO)N1C[C@H](C)[C@@H](CN(C)Cc2ccc(Oc3ccccc3)cc2)OCc2ccccc2-c2c(n(C)c3ccccc23)C1=O	1	3	5	.	29
CSc1ccccc1NC(=O)Cn1c([N+](=O)[O-])cnc1C	38	42*	0	6	-6
Cc1noc(C)c1S(=O)(=O)Nc1ccc2c(c1)C(=O)N([C@H](C)CO)C[C@@H](C)[C@@H](CN(C)S(=O)(=O)c1ccc(F)cc1)OCCCC[C@@H](C)O2	-12	2	-12	-9	57*
Cn1c(SCc2ccc(Cl)cc2Cl)nc(C(F)(F)F)cc1=O	65*	.	.	1	.
COc1cccc(NC(=O)N(C)C[C@H]2Oc3cc(-c4ccccc4OC)ccc3S(=O)(=O)N([C@@H](C)CO)C[C@@H]2C)c1	-23	3	2	1	-36
COc1cccc(NC(=O)Nc2ccc3c(c2)C(=O)N(C)C[C@H](OC)[C@H](C)CN(C)[C@H](C)CO3)c1	2	11	29	0	89*
CCN(CCC(=O)O)c1ccccc1	63*	.	.	.	.
O=C1C(N2CCOCC2)=Cc2cccc3cccc1c23	-16	2	90*	-7	i
COc1ccc(NC(=O)N(C)C[C@H]2Oc3c(NC(=O)C4CCOCC4)cccc3C(=O)N([C@H](C)CO)C[C@@H]2C)cc1	18	-13	2	-1	7
Cc1ccc(S(=O)(=O)Nc2ccc3c(c2)C(=O)N([C@@H](C)CO)C[C@H](C)[C@H](CN(C)S(=O)(=O)c2ccc(F)cc2)OCCCC[C@@H](C)O3)cc1	7	-3	-2	3	-3
Cc1ccc(NC(=S)N/N=C/c2c(C)nn(-c3ccccc3)c2N2CCCC2)cc1	64*	-2	2	.	-10
CC(C)C(Cl)=NOC(=O)Nc1ccc(S(N)(=O)=O)cc1	126*	0	0	.	-1
O=S(=O)(NC1CCCCCC1)c1cccc2cccnc12	.	.	.	-7	.
COc1cccc(NC(=O)N(C)C[C@@H]2Oc3cc(-c4cccc(C(=O)N(C)C)c4)ccc3S(=O)(=O)N([C@H](C)CO)C[C@H]2C)c1	-6	-21	-2	-12	0
O=C(C[C@H]1CC[C@@H]2[C@H](COC[C@@H](O)CN2C(=O)Cc2ccccc2)O1)NC1CCCC1	3	1	90*	0	-2
CCCNC(=O)N1CC2(CN(Cc3ccc(OC)cc3)C2)c2c(n(C)c3cc(OC)ccc23)[C@@H]1CO	-2	34*	.	.	.
O=c1c2ccccc2sn1-c1ccccc1F	86*	-9	-1	11	-16
Cn1ccc2c(N3c4ccccc4CCc4ccccc43)cc3c(c21)C1CCC3C1 (centres undefined)	-4	5	-2	6	-16
CCOc1ccc(N(C)S(=O)(=O)c2ccc3[nH]cc(C(=O)NCCOC)c(=O)c3c2)cc1	66*	0	3	-4	-7
COc1ccc(C(=O)Nc2ccc(NC(=O)c3cccs3)cc2)cc1[N+](=O)[O-]	-11	2	0	.	-19
CCCN(C)C[C@H]1OCCCC[C@H](C)Oc2ccc(NC(=O)CCC(F)(F)F)cc2C(=O)N([C@@H](C)CO)C[C@H]1C	19	.	.	.	.
C[C@H](CO)N1C[C@H](C)[C@H](CN(C)Cc2ccncc2)OCCCC[C@H](C)Oc2ccc(NS(=O)(=O)c3ccc(F)cc3)cc2C1=O	-5	0	14	-5	5
SMILES	GSIS activator	AF4-AF9 inh	S100A4 MyoIIA	RAD54 branch	RAD52 inh
C[C@@H]1CN([C@H](C)CO)C(=O)c2cc(N(C)C)ccc2O[C@H]1CN(C)Cc1ccc(Oc2ccccc2)cc1	-24	40*	4	3	-8
O=C(N/N=C\c1ccc(CNS(=O)(=O)c2ccc(Cl)cc2)o1)C(=O)Nc1ccc(Oc2ccccc2)cc1	58*	.	.	.	.
CCNC(=O)C[C@H]1CC[C@H]2[C@@H](COC[C@@H](O)CN2Cc2ccc(Cl)c(Cl)c2)O1	1	0	3	-6	-7
CC(/C=N/NC(=O)c1cccc([N+](=O)[O-])c1)=C\c1ccccc1	49*	.	.	-3	.
CCCCNCC1CCCO1 (centres undefined)	41*	0	-5	-1	-14
CC1(Cc2ccc(C(F)(F)F)o2)C(=O)Nc2ccc(-c3cccc(C(F)(F)F)c3)cc21 (centres undefined)	173*	-1	0	7	-7
CCSC1=C(C#N)C(c2cccc(Br)c2)CC(=O)N1 (centres undefined)	-26	-33	-2	-11	-13
CCC1(C)Cc2ccccc2-c2nc(SC)[nH]c(=O)c21 (centres undefined)	60*	0	-3	.	-9
CN(C)CCCN(C(=O)COc1ccccc1)c1nc2ccc(F)cc2s1	-15	16	-6	.	13
CCOc1ncccc1C(=O)OCC(=O)c1ccc(Br)s1	4	-3	-7	.	0
CC(C)C1CC(CCNCc2ccc3c(c2)OCO3)(c2ccccc2)CCO1 (centres undefined)	-22	5	-2	.	4
C[C@@H]1CCCCO[C@@H](CN(C)S(=O)(=O)c2cn(C)cn2)[C@H](C)CN([C@@H](C)CO)C(=O)c2cc(NS(=O)(=O)c3ccc(Cl)cc3)ccc2O1	-4	-17	1	6	-12
Cc1ccc(S(=O)(=O)NC[C@H]2CC[C@H]3[C@H](CN3Cc3cc(F)ccc3F)O2)cc1	.	-1	3	.	61*
CC(C)c1cc(NCCOCCO)n2c(nc3ccccc32)c1C#N	52*	2	-4	.	-10
Cc1ccccc1N/N=C/c1c(C)nc2ccccn12	5	26*	-1	12	-8
C[C@@H]1CCCCO[C@@H](CN(C)CC2CCCCC2)[C@H](C)CN([C@@H](C)CO)C(=O)c2cc(NC(=O)c3ccccc3)ccc2O1	-4	10	?	-4	-9
CC(C)OCC(O)CN1CCC(Cc2ccccc2)CC1 (centres undefined)	44*	1	2	1	-5
COC(=O)C1=C(C)N(Cc2cccc(C(F)(F)F)c2)C(=NCc2ccc(C(F)(F)F)cc2)NC1c1cccc(F)c1 (centres undefined)	.	1	0	.	-24
COc1ccc(-c2nc(N3CCN(C)CC3)sc2-c2ccc(OC)cc2)cc1	-19	34*	2	10	10
COc1ccc(OCCCN(C)Cc2ccccc2)cc1	20	-5	-2	6	-3
C[C@@H]1CN([C@@H](C)CO)C(=O)c2cccc(NS(=O)(=O)c3ccc(F)cc3)c2O[C@H]1CN(C)S(=O)(=O)c1ccc(Cl)cc1	19	-1	14	-1	17
CCCCc1ccc(NC(=O)COc2ccc(C(=O)Nc3ccccc3OCC)cc2)cc1	71*	.	.	0	.
COc1ccc(NC(=O)N(C)C[C@H]2Oc3c(NC(=O)NC4CCCCC4)cccc3C(=O)N([C@H](C)CO)C[C@H]2C)cc1	-9	3	88*	-8	-1
Cc1cccc(S(=O)(=O)N2CCCCN3[C@H](CO)[C@@H](c4ccc(-c5ccccc5)cc4)[C@H]3C2)c1	.	7	3	0	53*
COc1ccc(C2CNC(=O)C2)cc1OC1CCCC1 (centres undefined)	45*	-1	-1	6	-7
C[C@H](CO)N1C[C@H](C)[C@@H](CN(C)Cc2ccccc2)Oc2ncc(-c3ccccc3)cc2C1=O	1	1	-2	3	3
COc1ccc2c3c(n(C)c2c1)[C@H](CO)N(C(=O)C1CCOCC1)CC31CCN(C(=O)C2CCOCC2)CC1	4	-16	11	.	2
COc1ccc(/C=N/Nc2nc(-c3ccc(Cl)cc3)cc(C(F)(F)F)n2)c(OC)c1	76*	.	.	.	.
